Rows were chosen to be rich in hits. Some 3% of all compounds tested hit in one or more screens of this group.
TRPC6 activator – mouse TRPC6 channel activation | B-score at 10 µM | HEK293-TRPC6 membrane potential dye fluorescence; hits give high values | Q61143 | 310,000 compounds, 0.13% hits | AID 2550;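 active means B-score of the integrated fluorescence ratio above library mean plus 3 SD, and starting fluorescence ratio within library mean plus 5 SD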;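 further: higher score means more depolarization so channel activation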
Target sequence (Q61143 whole entry, looked up): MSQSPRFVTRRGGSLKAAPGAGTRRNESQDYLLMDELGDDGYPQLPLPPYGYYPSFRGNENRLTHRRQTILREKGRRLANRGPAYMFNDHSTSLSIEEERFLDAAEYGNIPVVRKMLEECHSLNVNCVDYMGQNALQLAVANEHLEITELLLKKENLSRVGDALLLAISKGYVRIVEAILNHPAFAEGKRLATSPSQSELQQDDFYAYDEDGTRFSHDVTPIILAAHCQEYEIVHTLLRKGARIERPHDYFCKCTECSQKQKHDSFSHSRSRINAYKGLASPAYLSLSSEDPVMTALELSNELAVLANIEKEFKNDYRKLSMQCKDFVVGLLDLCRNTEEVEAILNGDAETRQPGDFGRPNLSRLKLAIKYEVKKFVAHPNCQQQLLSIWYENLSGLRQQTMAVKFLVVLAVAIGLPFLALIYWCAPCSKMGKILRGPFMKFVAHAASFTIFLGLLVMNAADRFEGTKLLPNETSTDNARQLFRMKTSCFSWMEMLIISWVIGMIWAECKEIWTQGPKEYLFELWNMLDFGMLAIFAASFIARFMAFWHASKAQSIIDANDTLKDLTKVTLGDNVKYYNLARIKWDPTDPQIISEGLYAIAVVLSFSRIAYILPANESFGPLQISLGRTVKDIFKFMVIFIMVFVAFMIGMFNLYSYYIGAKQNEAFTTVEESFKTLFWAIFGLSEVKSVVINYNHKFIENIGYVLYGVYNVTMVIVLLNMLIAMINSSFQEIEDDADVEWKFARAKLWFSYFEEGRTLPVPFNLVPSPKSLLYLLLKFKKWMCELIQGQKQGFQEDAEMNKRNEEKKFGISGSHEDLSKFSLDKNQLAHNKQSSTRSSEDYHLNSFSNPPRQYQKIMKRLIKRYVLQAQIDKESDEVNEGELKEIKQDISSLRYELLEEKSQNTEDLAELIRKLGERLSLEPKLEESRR
TRPC4 act – opens the mouse TRPC4 cation channel | 310,000 compounds, 0.49% hits | HEK293 TRPC4beta/mu-opioid, Fluo4 calcium fluorescence; hits give high values | Q9QUQ5 | B-score at 10 µM;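 active means B-score above 5 SD of library B-scores, and initial fluorescence ratio not above library mean plus 5 SD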;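 further: positive B-score marks a calcium rise read as TRPC4 activation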
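Test system: HEK293 cells stably co-expressing mouse TRPC4beta and mu-opioid receptor | Schedule: Fluo4 dye loading 45 min at room temperature, 110 s recording | Measured by: Kinetic Fluo4 calcium fluorescence, 5 s baseline at 1 Hz | Evaluation: B score of integrated ratio | Controls: Buffer (low) and maximal DAMGO (high)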
TRPC6 inhibitor – mouse TRPC6 channel inhibition | Q61143 | HEK293-TRPC6, membrane potential dye, ACh-evoked depolarization; hits give low values | B-score at 10 µM | 310,000 compounds, 1.1% hits | AID 2553;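 active means B-score under library mean minus 3 SD, initial fluorescence not abnormally high, positive integrated signal ratio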;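 further: B-score derived from integrated fluorescence ratio over the kinetic read; more negative B-score means stronger inhibition of depolarization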
TRPC4 block – inhibitors of mouse TRPC4 channel | Q9QUQ5 | HEK293 TRPC4beta/mu-opioid, DAMGO-evoked Fluo4 calcium flux; hits give low values | B-score at 10 µM | 300,000 compounds, 0.39% hits | AID 2247;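 active means B-score over 3 SD under the library average, no early fluorescence shift, positive overall ratio signal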
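Signal: kinetic Fluo4 fluorescence imaging of calcium influx. Material: stable TRPC4beta/mu-opioid receptor HEK293 cells. Probe or stimulus: DAMGO in two steps, submaximal then maximal.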
TRPC4 potent – TRPC4 (mouse) allosteric potentiation. Q9QUQ5. HEK293 TRPC4beta/mu-opioid, DAMGO EC20, Fluo-4 Ca2+ flux; hits give high values. B-score at 10 µM. 310,000 compounds, 0.42% hits. AID 2227;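 active means B-score of calcium response area above 5 SD of library B-scores, with initial fluorescence ratio within 5 SD of library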
Kir21 block – blocks the mouse Kir2.1 inward-rectifier potassium channel; P35561; HEK293-Kir2.1, FluxOR thallium flux fluorescence; hits give low values; B-score at 10 µM; 310,000 compounds, 0.85% hits;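 active means fluorescence ratio B-score at or below minus 3 SD of library scores, with starting-brightness B-score within 2 SD, cut at about -4.2 in these data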;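 further: channel flux triggered by added potassium and thallium sulfate stimulus; B-score of peak minus minimum fluorescence over baseline after thallium stimulus; more negative B-score means stronger Kir2.1 block with less thallium influx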
Numbers stand for hits; n = inactive.

SMILES	TRPC6 activator	TRPC4 act	TRPC6 inhibitor	TRPC4 block	TRPC4 potent	Kir21 block
CCOC(=O)N1CCC(N2Cc3cccc(C(=O)Nc4ccc(F)cc4)c3C2=O)CC1	n	n	n	n	n	n
COc1cc(C(=O)OCC2CC(c3ccccc3)=NO2)cc(OC)c1OC (stereo unspecified)	n	n	n	n	n	n
Cc1ccc(C)c(OCC(O)CN2CCC(Cc3ccccc3)CC2)c1 (stereo unspecified)	n	n	n	n	n	-6.4
CCN(CC(=O)Nc1cccc(C#N)c1)CC(=O)Nc1cccc(OC)c1	n	n	n	n	n	n
CCOC(=O)C1(CC2CCCCO2)CCN(Cc2nc(C(C)C)cs2)CC1 (stereo unspecified)	n	n	n	n	n	n
CCN(CC(=O)NCc1ccc(Cl)cc1)S(=O)(=O)c1ccc(NC(C)=O)cc1	n	n	n	n	n	n
CCOC(=O)N1CCN(C(=O)CSc2ccc3nnc(CCNC(=O)c4ccc(OC)cc4)n3n2)CC1	n	n	n	n	n	n
CCOc1cc(CN2CCN(c3ccc(C(C)=O)cc3)CC2)ccc1OC	n	n	n	n	11	n
CCN(Cc1cccc(OC)c1)CC1CCCN(CCc2cccc(OC)c2)C1 (stereo unspecified)	n	n	n	n	n	n
COc1ccc(/C=C/C(=O)NC(=S)NNC(=O)Cc2cccs2)cc1OC	n	n	n	n	n	n
CCOC(=O)CS(=O)(=O)c1nc(-c2ccc(F)cc2)cc(C(F)(F)F)n1	n	n	n	n	n	-4.48
Cc1cc(C)c(OCCCCCn2ccnc2)c(C)c1	n	n	n	n	n	n
N=c1n(Cc2ccccc2)c2ccccc2n1CC(O)c1ccco1 (stereo unspecified)	n	n	n	n	n	n
Cc1ccc(Cn2c(Cc3ccccc3)nc3ccccc32)cc1	n	n	n	-6	n	n
c1ccc(CN2CCC(Nc3nc(-c4ccccc4)nc4ccccc34)CC2)cc1	n	n	-6.58	n	n	n
Cc1ccc(-n2nc3c(c2NC(=O)c2ccco2)CS(=O)C3)cc1 (stereo unspecified)	n	n	n	n	n	n
CC(=O)CC(=O)NC(=NC1CCCCC1)Nc1nc(C)cc(C)n1	n	n	n	n	n	n
Cn1c(-c2ccc(F)cc2)cnc1NCc1ccccc1F	n	n	n	n	n	n
CC(NC(=O)c1ccco1)C(c1cccs1)N1CCN(c2ccccc2)CC1 (stereo unspecified)	n	n	n	-6	n	n
COc1cccc(-c2nn(-c3ccccc3)cc2CN(C)C(C)c2ccncn2)c1 (stereo unspecified)	n	51	n	-6	n	n
COC(=O)[C@H](CC(C)C)NCc1cccc(CN[C@@H](CC(C)C)C(=O)OC)c1	n	n	n	n	n	-4.3
C(=C\c1ccccc1)/CNn1cnnc1	n	n	n	n	n	n
CC(C)c1nc2cc(C(=O)N3CCNC(=O)C3c3cccc(F)c3)ccc2o1 (stereo unspecified)	n	n	n	n	n	n
Fc1ccc(-n2cc(CNCCc3ccccn3)c(-c3ccccc3Cl)n2)cc1	n	253	n	n	n	n
CCOC(=O)C1(CCCc2ccccc2)CCN(Cc2cnc(C)s2)CC1	n	74	n	n	n	n
SMILES	TRPC6 activator	TRPC4 act	TRPC6 inhibitor	TRPC4 block	TRPC4 potent	Kir21 block
Cc1ccc(-n2cc(CNCCn3nc(C)cc3C)c(-c3ccc(F)cc3)n2)cc1	n	n	n	n	n	n
O=C(C1CC1)N1CCN(c2ccc(O)cc2)CC1	n	n	n	n	n	n
CCCCCCc1c(O)nc(SCC(=O)O)[nH]c1=O	n	n	n	n	n	n
Cc1cc(Cl)cc2c1NC(=O)[C@]21[C@@H]2C(=O)N(Cc3ccccc3)C(=O)[C@@H]2[C@@H]2CCCN21	n	50	n	n	n	n
CCCn1c(=O)c2ccccc2n2c(SC(C)C(N)=O)nnc12 (stereo unspecified)	n	n	n	n	n	n
CC(C)CCn1c(O)c(N=NC(=O)c2ccco2)c2ccccc21	n	n	n	n	n	n
NCCCn1c(C(=O)c2cc(Cl)c(N)c(Cl)c2)c2ccccc2[n+]1[O-]	n	178	n	n	n	n
COc1ccc(Cl)cc1NC(=O)CN(C)C(=O)Cc1ccc2c(c1)CCC2	n	n	n	n	n	-4.8
Cc1cc(Cl)c(Cl)cc1S(=O)(=O)NCCCn1ccnc1	n	n	n	n	11	n
O=C(CSc1ccccc1)Nc1ccccc1N1CCOCC1	n	n	n	n	n	-8.5
COC(=O)c1cccc(CSc2nnc(-c3ccco3)n2-c2ccccc2)c1	n	n	n	n	n	-6.8
COc1ccc(NC(=O)c2ccc(-n3cnnn3)cc2)c([N+](=O)[O-])c1	n	n	n	n	n	n
CC(Cc1ccccn1)NC(=O)c1ccc(OC2CCN(CCc3ccccc3)CC2)cc1 (stereo unspecified)	n	n	n	n	n	n
O=C(CN1CCCN(S(=O)(=O)c2ccc(F)cc2)CC1)Nc1ccccc1Br	n	n	n	-6	n	n
COc1ccc(-c2cc(C(=O)OCc3ccccn3)c3ccccc3n2)cc1	n	n	n	n	n	n
COC(=O)C1=C(CCc2ccccc2)NC(=O)NC1c1ccc(Br)cc1 (stereo unspecified)	n	n	n	n	n	n
CC(C)n1cc(CNC(=O)C2CCC(=O)N(Cc3ccccc3F)C2)cn1 (stereo unspecified)	n	n	n	n	n	n
COc1ccc(C2(c3ccc(O)cc3O)CC(c3ccccc3Cl)NC(=S)N2)cc1 (stereo unspecified)	n	n	n	n	11	n
O=C(c1ccc([N+](=O)[O-])cc1)N1CCN(c2ncc(Br)cn2)CC1	n	219	n	n	n	n
NC(=S)C(c1ccccc1)c1ncc(C(F)(F)F)cc1Cl (stereo unspecified)	n	n	n	n	n	n
Cc1ccc(C)c(CN2CCC(CNC(=O)Nc3ccc(C)c(C)c3)CC2)c1	n	n	n	n	11	n
C1CCN(CCCNC2C3CC4CC(C3)CC2C4)C1 (stereo unspecified)	n	n	n	n	n	-10.6
Cc1cc(NC(=O)NC(C(F)(F)F)C(F)(F)F)no1	n	n	n	n	n	n
Cc1cc(S(=O)(=O)/N=C(\N)c2ccc(C(N)=O)cc2)cc(C)c1F	n	n	n	n	n	n
COc1cc(C2NC(=S)NC(c3ccccc3)=C2C(C)=O)cc(Cl)c1OCC(=O)O (stereo unspecified)	n	n	n	n	n	n
COC(=O)c1cc(C(=O)c2ccc(C(C)(C)C)cc2)c[nH]1	n	n	n	n	10	n
CCn1nccc1C(=O)Nc1cc(Cl)cc(Cl)c1	n	n	n	-5	n	n

Compound activity from PubChem.
